Test results taken from article PMC4121111 (Clinical cancer research : an official journal of the …, 2014).

How the values were obtained:
[1] = molecular target: T1, GRPR (Homo sapiens, UniProt P30550); assay: Cell binding study by FACS, PC3 cells; assay type: cell-based; details: 3×10^5 cells, 3 pmoles agent in PBS, 15 min, 4 °C, triplicates
Summary of the method: (§1)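 Cell lines came from ATCC and were grown per supplier instructions. 3×10^5 cells were incubated with 3 pmoles dye-peptide conjugate in PBS for 15 min at 4 °C, and cell fluorescence was measured. A scrambled-peptide conjugate served as control. For PC3 only, specificity was tested by co-incubation with bombesin (1.5×10−11 to 1.5×10−8 moles). Triplicates.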

[2] = Blood metabolism in living mice; assay type: in vivo
[3] = molecular target: T1, GRPR; assay: Cell binding study by FACS, LNCaP cells; assay type: cell-based; details: 3×10^5 cells, 3 pmoles agent in PBS, 15 min, 4 °C, triplicates
Summary of the method: as §1

[4] = molecular target: GRPR in PC3 tumors (Homo sapiens, UniProt P30550); assay: Photoacoustic imaging of GRPR in PC3 tumors in mice; assay type: in vivo; details: 30 to 60 minutes post injection of 10 nmol
Chain of GRPR in PC3 tumors (P30550 whole entry): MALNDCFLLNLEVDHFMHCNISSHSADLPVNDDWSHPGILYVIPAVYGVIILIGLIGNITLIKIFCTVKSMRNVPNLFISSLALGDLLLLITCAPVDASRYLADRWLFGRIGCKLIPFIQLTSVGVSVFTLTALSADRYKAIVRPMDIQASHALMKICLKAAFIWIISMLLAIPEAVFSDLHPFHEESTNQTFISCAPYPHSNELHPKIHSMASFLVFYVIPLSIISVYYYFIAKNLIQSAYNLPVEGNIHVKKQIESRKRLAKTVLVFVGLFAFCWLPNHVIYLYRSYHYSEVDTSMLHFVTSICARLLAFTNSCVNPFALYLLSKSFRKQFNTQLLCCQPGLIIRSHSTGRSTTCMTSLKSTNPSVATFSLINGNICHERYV
Summary of the method: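 Eight-week-old male nude mice carried flank PC3 xenografts (3 million cells, tumors 0.5–0.7 cm). Imaging used photoacoustic CT at 750 nm (100 views, 100 pulses/view) before and 30 and 60 min after tail-vein injection of 10 nmol agent in 200 µL PBS pH 7.4. The scrambled-peptide control group had n=4 and the active group n=6. 3D filtered back-projection; standard deviation.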

[5] = test system: GRPR; details: cited from earlier work

T1 sequence (P30550 whole entry): as above

Substance | binding to PC3 cells (cell fluorescence) [1] | blood lifetime [2] | level present in blood at 60 minutes postinjection ([2]; HPLC) | composition in mouse blood at 30 minutes post injection (HPLC) ([2]; blood, 30 minutes post injection, HPLC, three mice) | proteolysis in mouse blood ([2]; blood, 30 minutes postinjection, HPLC) | composition in mouse blood at one hour post injection (HPLC) ([2]; blood, 60 minutes post injection, HPLC) | binding to LNCaP cells (cell fluorescence) [3] | course of tumor photoacoustic signal over time [4] | binding affinity [5] | functional activity [5]
GGGdFQWAVGHStaL-NH2 [AA3G-740] | intense labeling | short blood lifetime | low level | major peak observed in blood at 30 minutes post injection was of the parent | no indication of proteolysis | intact agent was still the major component | minimal binding | increased over time |  | 
dFQWAVGHStaL-NH2 |  |  |  |  |  |  |  |  | high affinity binding | antagonist activity
GGGHdFGWStaAQLV-NH2 [CAA3G-740] | did not show appreciable binding |  |  |  |  |  |  |  |  | 
